# From PubChem
# PAD4 inh: inhibitors of human PAD4 | Q9UM07 | recombinant PAD4, RCA probe fluorescence polarization | inhibition, % at 6.36 µM | hit rate 0.41% among 330,000 | AID 485272;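 active = percent inhibition above a cutoff equal to the mean of all tested compounds plus 3 SD, cut at about 15% in these data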;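 note: 0% = PAD4 with RCA probe and DMSO and 100% = probe without PAD4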
# RBBP9 inhibitor: human RBBP9 hydrolase inhibition; O75884; hit rate 0.2% among 220,000; inhibition, % at 7.94 µM; recombinant RBBP9, FP-Rh probe fluorescence polarization; AID 1515;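 active = inhibition above the campaign mean of all tested compounds plus 3 SD, cut at about 14% in these data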;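 note: plate controls were DMSO wells with RBBP9 for no effect and wells lacking RBBP9 protein for full effect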
# Target sequence (O75884 whole entry, looked up): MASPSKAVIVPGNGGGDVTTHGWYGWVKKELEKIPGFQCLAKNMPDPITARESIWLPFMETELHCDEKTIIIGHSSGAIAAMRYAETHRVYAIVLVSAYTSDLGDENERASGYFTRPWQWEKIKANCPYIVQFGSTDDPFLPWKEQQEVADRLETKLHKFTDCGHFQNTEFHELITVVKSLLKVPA
#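 Controls: DMSO-treated enzyme wells and wells lacking RBBP9 | Material: RBBP9 protein | Technique: Fluorescence polarization | Replication: Single well per compound, no replicates | Buffer or medium: Tris-NaCl-Pluronic buffer, pH 8.0 | Timing: 30 min compound preincubation, 45 min probe labeling, 25 °C | Read-out basis: Percent inhibition from mP, scaled between DMSO and no-protein wells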
# LYPLA1 inh: LYPLA1 (human) inhibition in PME1 counter-screen | hit rate 0.16% among 320,000 | AID 2174 | inhibition, % at 5.9 µM | recombinant LYPLA1, FP-Rh probe fluorescence polarization;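 active = inhibition above the mean of all tested compounds plus 3 SD, set per campaign, cut at about 14% in these data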;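 note: inhibitors block serine hydrolase probe labeling of LYPLA1 so polarization falls; 0% = enzyme with DMSO and 100% = wells lacking LYPLA1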
# LYPLA2 inh: blocks human lysophospholipase 2, a PME1 counter-screen | recombinant LYPLA2, FP-Rh probe fluorescence polarization | O95372 | inhibition, % at 5.9 µM | hit rate 0.38% among 320,000;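 active = inhibition above the screen-wide mean plus 3 SD, limit set per campaign, cut at about 26% in these data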;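 note: 0% = LYPLA2 with DMSO and 100% = wells lacking LYPLA2 enzyme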
# PME-1 inh: blocks human protein phosphatase methylesterase 1 | recombinant PME-1, FP-Rh probe fluorescence polarization | inhibition, % at 5.9 µM | hit rate 0.53% among 320,000 | AID 2130;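 active = inhibition above the campaign mean of all compounds plus 3 SD, cut at about 26% in these data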;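 note: competitive labeling of PME-1 active site by serine hydrolase directed probe; 0% = PME-1 with DMSO and 100% = wells lacking PME-1 enzyme; inhibitors block probe labeling so polarization falls and inhibition rises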
# Target sequence (Q9Y570 whole entry, looked up): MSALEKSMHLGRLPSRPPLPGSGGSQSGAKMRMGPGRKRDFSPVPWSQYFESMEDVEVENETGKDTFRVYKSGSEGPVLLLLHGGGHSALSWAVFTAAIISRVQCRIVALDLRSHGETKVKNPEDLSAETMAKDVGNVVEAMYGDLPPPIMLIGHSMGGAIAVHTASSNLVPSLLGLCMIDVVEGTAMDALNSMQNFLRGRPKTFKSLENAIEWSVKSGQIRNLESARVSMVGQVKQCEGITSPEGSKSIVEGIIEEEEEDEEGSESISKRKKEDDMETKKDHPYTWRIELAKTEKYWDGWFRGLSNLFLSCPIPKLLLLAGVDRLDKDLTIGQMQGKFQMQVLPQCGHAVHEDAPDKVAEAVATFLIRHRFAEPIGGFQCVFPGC
# Fam108B counter: Fam108B inhibition, counter-screen for RBBP9 inhibitors | AID 1947 | inhibition, % at 9.51 µM | recombinant Fam108B, FP-Rh probe fluorescence polarization | hit rate 0.33% among 300,000;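 active = inhibition above the screen mean inhibition plus 3 SD, computed separately per campaign, cut at about 18% in these data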;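 note: inhibitors lower polarization as less probe binds the enzyme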
# LYPLA2 confirm: LYPLA2 (human) inhibition, confirmation counter-screen | shares compounds with LYPLA2 inh | recombinant LYPLA2, FP-Rh probe fluorescence polarization | inhibition, % at 5.9 µM | hit rate 72% among 1,100 | AID 2232;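 active = mean inhibition across replicates above the hit cutoff set in the primary screen, cut at about 26% in these data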;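 note: blocked labeling of the enzyme by serine hydrolase FP-Rh probe lowers polarization; 0% = enzyme with DMSO and 100% = wells lacking LYPLA2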
# LYPLA2 gel ABPP: LYPLA2 (human) inhibition, late stage results; shares compounds with LYPLA2 inh; rhLYPLA2 in mouse brain proteome, gel ABPP FP-Rh; inhibition, % at 20 µM; hit rate 30% among 150;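 active = inhibition of LYPLA2 enzyme probe labeling above about 50%, limit read from the data; inactive = inhibition below that limit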;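 note: loss of FP-Rh probe labeling of the LYPLA2 gel band measured as band density; 0% = DMSO only control band and 100% = blank gel background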
# Active calls of the source: *; nt = not tested or not shown. In the library only some 1.3% were active in any assay of this set; here they are far more common.
SMILES,PAD4 inh,RBBP9 inhibitor,LYPLA1 inh,LYPLA2 inh,PME-1 inh,Fam108B counter,LYPLA2 confirm,others
O=C(Oc1ccc(Cl)cc1)c1ccc(N2CCOCC2)c([N+](=O)[O-])c1,4.3,-4.6,3.7,33.2*,-2.6,0.3,28.1*,
O=S(=O)(c1ccc(NC(=S)N2CCN(c3ccccc3F)CC2)cc1)N1CCOCC1,3.8,-6.1,-0.1,38.1*,4.7,1.2,29.6*,
CC(=O)c1cccc(OCC(=O)N2CCN(c3ccc(C(F)(F)F)cn3)CC2)c1,-0.6,0.3,5.4,58.2*,1.6,0.0,56.8*,LYPLA2 gel ABPP=45.0
COC(=O)c1ccc2c(c1)C(=O)/C(=C/c1ccc(O)cc1)O2,-4.5,-14.6,-10.8,-26.5,-39.9,-13.5,nt,
FC(F)(F)c1ccc(C2Nc3cccc4cccc(c34)N2)cc1,nt,-8.6,nt,nt,nt,nt,nt,
Cc1nn(C)c(C)c1S(=O)(=O)N1CCC(CO)(CC2CCCCO2)CC1 (configuration not stated),-2.2,-4.0,6.1,5.3,5.3,-1.4,nt,
O=c1cc(Cl)c(-c2ccccc2)nn1Cc1ccc(Cl)cc1,-4.3,nt,-0.5,26.4*,4.5,-6.9,35.1*,
COc1ccc(CC(=O)Nc2cccc(-c3nnc(-c4cccc(C)c4)o3)c2)cc1OC,-2.6,-11.4,-36.5,-52.0,-50.6,-30.8,nt,
CCOC(=O)c1cc(-c2cccs2)nc2onc(C)c12,2.0,-1.7,-5.3,-1.9,-1.6,-2.1,nt,
Cc1nc(-c2ccc(S(=O)(=O)N3CCCN(CCc4ccccc4)CC3)s2)cs1,5.5,-5.4,8.5,61.0*,2.2,0.2,67.8*,LYPLA2 gel ABPP=50.0*
CC(C)(C)c1n[nH]c(=S)n(/N=C/c2cccs2)c1=O,-0.4,-5.9,-2.2,-4.8,2.1,-1.6,nt,
Cc1onc(-c2ccccc2Cl)c1C(=O)Nc1nnc(-c2ccc(F)cc2)s1,1.5,-1.8,-2.7,52.8*,-11.4,-3.8,3.5,
O=C(Nc1cccc2ncccc12)c1ccc(Br)c([N+](=O)[O-])c1,-2.9,-7.5,-3.0,32.9*,-2.7,1.4,46.6*,
Cc1cc(N2CCN(c3ccc(C(F)(F)F)cc3[N+](=O)[O-])CC2)c2ccccc2n1,-1.9,nt,2.5,29.3*,3.9,2.7,25.8*,
CCCCCOc1ccc(/C=C/c2c([N+](=O)[O-])c(=O)n(C)c(=O)n2C)cc1,4.1,nt,0.5,68.8*,-7.2,-0.5,52.6*,LYPLA2 gel ABPP=36.0
COc1ccc(N2CCN(C(=O)CCCN3C(=O)c4cccc5cccc(c45)C3=O)CC2)cc1,1.1,-4.7,10.1,73.2*,2.8,1.0,63.3*,LYPLA2 gel ABPP=32.0
O=C(O/N=C\c1ccc(N2CCOCC2)c([N+](=O)[O-])c1)c1ccccc1Cl,1.7,2.4,0.0,41.2*,-0.8,3.0,43.3*,
CN1CCN(CCCNC(=O)c2ccc3c(=O)n(CCc4ccccc4)c(=O)[nH]c3c2)CC1,-3.0,nt,-4.4,29.3*,-0.5,0.0,1.4,
Cc1ccccc1OCCOc1ccccc1C=C(C#N)C#N,1.9,-11.0,-4.2,-6.2,-6.1,-8.1,nt,
Nc1ccccc1C(=O)NCCCN1CCN(c2cccc(Cl)c2)CC1,-1.0,nt,9.5,30.1*,-5.2,-0.4,40.0*,
CC(C)NC(=O)NC(=O)COC(=O)c1cc(S(=O)(=O)N2CCCCC2)ccc1N1CCOCC1,1.8,nt,1.5,26.6*,0.1,-1.3,24.4,
CC(=O)Nc1ccc(S(=O)(=O)N2c3ccccc3NC(=O)CC2C)c(Cl)c1 (configuration not stated),-2.2,-8.0,1.2,2.4,-0.1,2.8,nt,
COc1cc2[nH]c(C(=O)N3CCC(Cc4ccccc4)CC3)cc2c(OC)c1OC,1.5,nt,-2.5,33.5*,-5.5,3.5,19.6,
Cn1cccc1CC(=O)NNC(=O)Nc1ccccc1F,1.6,nt,0.3,-3.2,-2.5,nt,nt,
O=C(O/N=C/c1ccc2c(c1)OCO2)c1ccccc1Cl,-3.4,0.5,3.3,26.2*,2.9,5.5,14.3,
SMILES,PAD4 inh,RBBP9 inhibitor,LYPLA1 inh,LYPLA2 inh,PME-1 inh,Fam108B counter,LYPLA2 confirm,others
COc1ccc(C(=O)NC(=S)Nc2cccc3ncccc23)cc1[N+](=O)[O-],-8.5,nt,6.3,47.7*,-127.3,2.0,51.2*,LYPLA2 gel ABPP=38.0
O=C(NCCCN1CCCC1)Nc1ccccc1[N+](=O)[O-],-0.3,nt,2.6,0.0,-1.5,4.0,nt,
Cc1c(C#N)c(N)nc2c3c(sc12)NC(=O)CC3c1ccc(Cl)cc1 (configuration not stated),-0.9,7.9,-3.4,0.0,-0.1,-2.4,nt,
CO/N=C/c1ccc(N2CCN(C(=O)c3ccc(C)cc3)CC2)c([N+](=O)[O-])c1,6.4,-1.0,2.9,36.6*,4.6,2.0,38.7*,
COc1ccc(NC(=O)CSCC(=O)NC2(C)CCS(=O)(=O)C2)cc1 (configuration not stated),2.2,nt,-3.1,-4.7,0.0,5.6,nt,
COc1ccc(N2CCN(C(=O)CCCOc3cc(=O)n(C)c4ccccc34)CC2)cc1,-5.3,0.5,0.7,30.5*,-2.7,0.5,32.8*,
NC(=O)c1ccc(Oc2ccc3c(c2)CCC3)c([N+](=O)[O-])c1,-6.8,nt,-1.9,30.3*,17.0,-0.5,29.4*,
Cc1cc(N2CCN(c3ccc([N+](=O)[O-])c4cccnc34)CC2)c2ccccc2n1,0.1,-5.7,5.8,-0.8,2.5,-5.1,nt,
CCOC(=O)/C(C#N)=N/Nc1ccc(S(=O)(=O)N2CCc3ccccc32)cc1,-3.5,-8.7,-0.3,0.3,4.3,5.8,nt,
N#Cc1ccc(COC(=O)c2cnc3ccccc3n2)cc1,-0.3,nt,1.6,27.3*,5.7,-1.4,27.0*,
CCCCCCCOc1ccc(OC(=O)c2ccncc2)cc1,-4.9,-7.1,3.2,32.1*,0.3,1.6,48.6*,
O=C1CCC/C(=N/Nc2ccc(Cl)cc2)C1,-10.2,-7.4,2.4,7.8,7.0,9.3,nt,
Cc1ccc(C)c(N(CC(=O)NC(C)(C)C)C(=O)CCC(=O)Nc2nccs2)c1,-3.1,nt,4.1,4.3,0.6,-2.6,nt,
COc1ccc(/C=N/N2CCN(c3ccccc3)CC2)cc1Br,-1.3,nt,2.6,1.3,2.0,1.7,nt,
